Reference: ChEMBL document CHEMBL4130455, “Design, Synthesis, and Evaluation of Tetrahydropyrrolo[1,2-c]pyrimidines as Capsid Assembly Inhibitors for HBV Treatment” (ACS Med Chem Lett, 2017)
In brackets after ≈: the same amount, converted by molar mass.

Experiments:
[1] = test system: Hepatitis B virus; experiment: Antiviral activity against HBV infected in human HepG2.2.15 cells assessed as inhibition of viral DNA level incubated for 3 days followed by medium replacement measured after 3 days by RT-PCR method; format: functional, organism-based; settings: HepG2.2.15, 72 h
How it was run: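 HepG2.2.15 cells seeded at 4 × 10^4 cells/well, compound exposure 3 days, then fresh medium and a further 3-day incubation. Supernatants collected and stored at −80 °C. HBV DNA extracted from supernatant and quantified by qPCR. IC50 reported as the mean of three experiments.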

[2] = target: Core antigen (Hepatitis B virus, UniProt Q03732); experiment: Inhibition of HBV C150-Bodipy FL N-(2-aminoethyl) maleimide labeled capsid assessed as reduction in NaCl-induced capsid assembly preincubated for 15 mins followed by NaCl addition measured after 1 hr by fluorescence quenching assay
Sequence of Core antigen (Q03732 whole entry): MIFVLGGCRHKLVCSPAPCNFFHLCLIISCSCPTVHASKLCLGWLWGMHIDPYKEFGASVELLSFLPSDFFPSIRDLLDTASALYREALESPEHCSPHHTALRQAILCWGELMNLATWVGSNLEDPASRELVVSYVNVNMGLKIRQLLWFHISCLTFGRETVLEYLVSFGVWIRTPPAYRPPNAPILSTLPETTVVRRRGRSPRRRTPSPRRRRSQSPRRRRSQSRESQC

[3] = Lipophilicity, log D of the compound; format: physicochemical; settings: octanol/water
[4] = Kinetic solubility of the compound; format: physicochemical; settings: read-out: Kinetic_solubility
[5] = Ratio of AUC (0 to 4 hrs) in Balb/c mouse liver to plasma administered orally by LC-MS/MS analysis; format: ADME; settings: liver and plasma, po, read-out: Ratio AUC
[6] = target: T1, Cytochrome P450 1A2 (Homo sapiens, UniProt P05177); experiment: Inhibition of CYP1A2 in human liver microsomes using phenacetin as substrate preincubated for 10 mins followed by substrate addition measured after 10 mins in presence of NADPH by LC-MS/MS analysis; format: ADME
T1 sequence (P05177 whole entry): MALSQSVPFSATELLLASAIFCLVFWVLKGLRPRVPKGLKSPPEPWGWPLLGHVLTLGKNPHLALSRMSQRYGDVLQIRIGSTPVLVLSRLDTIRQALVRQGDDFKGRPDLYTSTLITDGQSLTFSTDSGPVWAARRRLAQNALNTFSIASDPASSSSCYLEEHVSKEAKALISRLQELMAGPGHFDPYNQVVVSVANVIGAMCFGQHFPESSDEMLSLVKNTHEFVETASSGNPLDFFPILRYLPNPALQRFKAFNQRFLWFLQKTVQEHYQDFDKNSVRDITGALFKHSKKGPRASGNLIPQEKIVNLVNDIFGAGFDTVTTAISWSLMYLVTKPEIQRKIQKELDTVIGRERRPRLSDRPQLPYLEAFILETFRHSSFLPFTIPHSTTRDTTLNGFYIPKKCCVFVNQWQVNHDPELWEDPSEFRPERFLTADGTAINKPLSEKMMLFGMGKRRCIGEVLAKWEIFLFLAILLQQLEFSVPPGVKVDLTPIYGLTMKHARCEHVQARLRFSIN

[7] = target: Cytochrome P450 2C9 (Homo sapiens, UniProt P11712); experiment: Inhibition of CYP2C9 in human liver microsomes using diclofenac as substrate preincubated for 10 mins followed by substrate addition measured after 10 mins in presence of NADPH by LC-MS/MS analysis; format: ADME
Sequence of Cytochrome P450 2C9 (P11712 whole entry): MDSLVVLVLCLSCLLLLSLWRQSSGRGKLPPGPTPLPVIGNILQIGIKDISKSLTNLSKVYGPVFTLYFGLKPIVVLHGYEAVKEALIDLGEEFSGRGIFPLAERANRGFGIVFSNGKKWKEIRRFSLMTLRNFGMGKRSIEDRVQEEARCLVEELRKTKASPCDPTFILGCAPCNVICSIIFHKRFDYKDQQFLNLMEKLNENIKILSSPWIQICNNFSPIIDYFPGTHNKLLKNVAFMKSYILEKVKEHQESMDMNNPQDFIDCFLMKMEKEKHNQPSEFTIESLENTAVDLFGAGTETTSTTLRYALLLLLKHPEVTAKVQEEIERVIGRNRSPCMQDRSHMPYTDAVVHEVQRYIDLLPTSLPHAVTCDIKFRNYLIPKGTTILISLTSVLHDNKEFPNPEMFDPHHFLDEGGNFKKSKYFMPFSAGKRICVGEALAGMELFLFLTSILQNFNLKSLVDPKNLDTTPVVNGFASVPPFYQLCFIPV

[8] = target: Cytochrome P450 2C19 (Homo sapiens, UniProt P33261); experiment: Inhibition of CYP2C19 in human liver microsomes using S-mephenytoin as substrate preincubated for 10 mins followed by substrate addition measured after 10 mins in presence of NADPH by LC-MS/MS analysis; format: ADME
Sequence of Cytochrome P450 2C19 (P33261 whole entry): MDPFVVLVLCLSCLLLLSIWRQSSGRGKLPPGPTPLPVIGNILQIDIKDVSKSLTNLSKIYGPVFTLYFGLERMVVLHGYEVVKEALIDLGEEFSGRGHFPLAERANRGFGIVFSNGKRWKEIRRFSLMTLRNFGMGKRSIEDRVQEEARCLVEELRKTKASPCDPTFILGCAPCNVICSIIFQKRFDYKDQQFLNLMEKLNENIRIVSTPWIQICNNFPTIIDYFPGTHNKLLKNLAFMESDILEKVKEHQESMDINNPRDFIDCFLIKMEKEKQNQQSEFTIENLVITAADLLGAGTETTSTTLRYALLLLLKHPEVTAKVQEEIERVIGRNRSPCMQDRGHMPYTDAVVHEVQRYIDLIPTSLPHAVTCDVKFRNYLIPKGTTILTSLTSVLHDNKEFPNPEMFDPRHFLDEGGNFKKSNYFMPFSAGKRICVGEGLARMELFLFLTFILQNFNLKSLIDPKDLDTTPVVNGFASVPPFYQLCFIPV

[9] = target: Cytochrome P450 2D6 (Homo sapiens, UniProt P10635); experiment: Inhibition of CYP2D6 in human liver microsomes using dextromethorphan as substrate preincubated for 10 mins followed by substrate addition measured after 10 mins in presence of NADPH by LC-MS/MS analysis; format: ADME; settings: read-out: INH
Sequence of Cytochrome P450 2D6 (P10635 whole entry): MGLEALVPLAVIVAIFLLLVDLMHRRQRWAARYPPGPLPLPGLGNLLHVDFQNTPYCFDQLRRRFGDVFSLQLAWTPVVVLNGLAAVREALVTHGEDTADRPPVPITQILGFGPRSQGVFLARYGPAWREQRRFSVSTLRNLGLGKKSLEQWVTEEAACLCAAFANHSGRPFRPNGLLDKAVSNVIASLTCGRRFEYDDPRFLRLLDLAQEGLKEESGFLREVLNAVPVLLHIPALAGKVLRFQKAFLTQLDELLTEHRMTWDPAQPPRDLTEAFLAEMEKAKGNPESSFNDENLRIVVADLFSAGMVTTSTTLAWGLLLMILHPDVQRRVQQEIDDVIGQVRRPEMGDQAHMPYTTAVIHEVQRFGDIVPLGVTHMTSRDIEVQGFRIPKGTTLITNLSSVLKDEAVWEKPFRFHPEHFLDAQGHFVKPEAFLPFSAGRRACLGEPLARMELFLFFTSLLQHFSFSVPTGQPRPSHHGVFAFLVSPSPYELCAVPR

[10] = target: Cytochrome P450 3A4 (Homo sapiens, UniProt P08684); experiment: Inhibition of CYP3A4 in human liver microsomes using midazolam as substrate preincubated for 10 mins followed by substrate addition measured after 10 mins in presence of NADPH by LC-MS/MS analysis; format: ADME; settings: read-out: INH
Sequence of Cytochrome P450 3A4 (P08684 whole entry): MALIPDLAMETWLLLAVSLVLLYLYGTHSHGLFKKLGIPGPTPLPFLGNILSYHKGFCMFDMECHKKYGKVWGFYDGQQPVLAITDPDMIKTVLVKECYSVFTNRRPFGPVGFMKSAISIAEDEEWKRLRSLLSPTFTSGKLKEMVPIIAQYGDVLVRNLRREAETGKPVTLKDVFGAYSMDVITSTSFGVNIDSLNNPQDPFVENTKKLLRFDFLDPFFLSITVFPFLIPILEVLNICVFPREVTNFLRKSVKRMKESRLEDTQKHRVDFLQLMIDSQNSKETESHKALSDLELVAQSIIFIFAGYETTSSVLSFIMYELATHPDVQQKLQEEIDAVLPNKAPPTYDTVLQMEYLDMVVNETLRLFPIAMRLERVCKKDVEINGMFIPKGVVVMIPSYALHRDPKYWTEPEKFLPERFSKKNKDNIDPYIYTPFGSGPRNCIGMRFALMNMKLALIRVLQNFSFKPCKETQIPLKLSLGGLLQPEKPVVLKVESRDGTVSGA

[11] = Half life in Balb/c mouse at 1 mg/kg, iv administered as bolus by LC-MS/MS analysis; format: ADME, organism-based; settings: in vivo
How it was run: (§1)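 Single-dose PK in female Balb/c mice, n = 3 per compound; dosing vehicle 0.5% HEC, formulated at 1.00 mg/mL.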

[12] = Volume of distribution at steady state in Balb/c mouse at 1 mg/kg, iv administered as bolus by LC-MS/MS analysis; format: ADME, organism-based; settings: in vivo, read-out: Vdss; how it was run: as §1
[13] = Clearance in Balb/c mouse at 1 mg/kg, iv administered as bolus by LC-MS/MS analysis; format: ADME, organism-based; settings: in vivo; how it was run: as §1
[14] = AUC (0 to last) in Balb/c mouse at 1 mg/kg, iv administered as bolus by LC-MS/MS analysis; format: ADME, organism-based; set-up: dose 1 mg/kg, time 0 - last, route intravenous; settings: in vivo; how it was run: as §1
[15] = Cmax in Balb/c mouse at 10 mg/kg, po administered via gavage by LC-MS/MS analysis; format: ADME, organism-based; set-up: dose 10 mg/kg, route oral; settings: in vivo; how it was run: as §1
[16] = AUC (0 to last) in Balb/c mouse at 10 mg/kg, po administered via gavage by LC-MS/MS analysis; format: ADME, organism-based; set-up: dose 10 mg/kg, time 0 - last, route oral; settings: in vivo; how it was run: as §1
[17] = Oral bioavailability in Balb/c mouse at 10 mg/kg administered via gavage by LC-MS/MS analysis; format: ADME, organism-based; settings: in vivo; how it was run: as §1
[18] = test system: Hepatitis B virus; experiment: Antiviral activity against HBV1.3 mer infected in hydrodynamic injection BALB/c mouse model assessed as log reduction in viral DNA in plasma at 50 mg/kg, po bid measured on day 3 by real-time PCR method relative to control; format: functional
How it was run: (§2)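 HBV DNA mouse model established by hydrodynamic injection. Mice, n = 6 per group, dosed orally twice daily with compound or vehicle (0.5% HEC). HBV DNA in plasma and liver measured by qPCR; log reduction taken versus the vehicle group. Error shown as standard error; significance by Student's t test.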

[19] = test system: Hepatitis B virus; experiment: Antiviral activity against HBV1.3 mer infected in hydrodynamic injection BALB/c mouse model assessed as log reduction in viral DNA in liver at 50 mg/kg, po bid measured on day 7 by real-time PCR method relative to control; format: functional; how it was run: as §2
[20] = test system: Hepatitis B virus; experiment: Antiviral activity against HBV1.3 mer infected in hydrodynamic injection BALB/c mouse model assessed as log reduction in viral DNA in plasma at 50 mg/kg, po bid measured on day 5 by real-time PCR method relative to control

Structure (SMILES)	IC50 [1] [µM]	other results
CCOC(=O)C1=C2CCCN2C(c2nccs2)=NC1c1c(F)cccc1Cl (configuration not stated)	> 10	
COCCOC(=O)C1=C2CCCN2C(c2nccs2)=NC1c1ccc(F)cc1Cl (configuration not stated)	> 10	
CCOC(=O)C1=C2CCCN2C(c2nccs2)=NC1c1cc(Cl)sc1Cl (configuration not stated)	1.7	
CCOC(=O)C1=C2CCCCN2C(c2nccs2)=NC1c1ccc(F)cc1Cl (configuration not stated)	1.4	
CCOC(=O)C1=C2CN(C(C)=O)CCN2C(c2nccs2)=NC1c1ccc(F)cc1Br (configuration not stated)	0.77	
CCOC(=O)C1=C2CCCN2C(c2nccs2)=NC1c1nccs1 (configuration not stated)	> 10	
CCOC(=O)C1=C2CCCN2C(c2nccs2)=NC1c1ccc(F)cc1 (configuration not stated)	1.2	
COC(=O)C1=C2C[C@@H](NC(=O)OC(C)(C)C)CN2C(c2nccs2)=N[C@H]1c1ccc(F)cc1Cl	50	
CCOC(=O)C1=C2CCCN2C(c2nccs2)=NC1c1cccc(F)c1Cl (configuration not stated)	0.31	
CCOC(=O)C1=C2CCCN2C(c2ccc(F)cn2)=NC1c1ccc(F)cc1Cl (configuration not stated)	8.3	
CCOC(=O)C1=C2CCCN2C(c2nccs2)=NC1c1ccncc1Cl (configuration not stated)	> 10	
CCOC(=O)C1=C2CCCN2C(c2nccs2)=NC1c1cc(F)ccc1Cl (configuration not stated)	> 10	
CCOC(=O)C1=C2CCCN2C(c2nccs2)=NC1c1ccc(F)cc1C (configuration not stated)	0.45	
CCOC(=O)C1=C2CCCN2C(c2ncc(F)cc2F)=NC1c1ccc(F)cc1Cl (configuration not stated)	1.6	
CCOC(=O)C1=C2CCN2C(c2nccs2)=NC1c1ccc(F)cc1Cl (configuration not stated)	4.1	
COC(=O)C1=C(C)NC(c2ncc(F)cc2F)=N[C@H]1c1ccc(F)cc1Cl	0.075	
COC(=O)C1=C2CCCN2C(c2nccs2)=NC1c1ccc(F)cc1Cl (configuration not stated)	0.32	
CCOC(=O)C1=C2CCCN2C(c2ncco2)=NC1c1ccc(F)cc1Cl (configuration not stated)	6.3	
CCOC(=O)C1=C2CCCN2C(c2nccs2)=NC1c1ccc(F)cc1Br (configuration not stated)	0.21	
COC(=O)C1=C2C[C@H](NS(C)(=O)=O)CN2C(c2nccs2)=N[C@H]1c1ccc(F)c(F)c1F	10	
CCOC(=O)C1=C2CCCN2C(c2nccs2)=NC1c1cnn(C)c1 (configuration not stated)	> 10	
CCOC(=O)C1=C2CCCN2C(N2CCOCC2)=NC1c1ccc(F)cc1Cl (configuration not stated)	> 10	
CCOC(=O)C1=C2CCCN2C(c2ccsn2)=NC1c1ccc(F)cc1Cl (configuration not stated)	2.8	
CCOC(=O)C1=C2CN(S(C)(=O)=O)CCN2C(c2nccs2)=NC1c1ccc(F)cc1Br (configuration not stated)	0.81	

Structure (SMILES)	IC50 [1] [µM]	other results
CCOC(=O)C1=C2C[C@H](NS(C)(=O)=O)CN2C(c2nccs2)=N[C@H]1c1ccc(F)cc1Cl	10	
CCOC(=O)C1=C2CNC(=O)CN2C(c2nccs2)=NC1c1ccc(F)cc1Br (configuration not stated)	3.5	
CCOC(=O)C1=C2CCCN2C(c2ccccn2)=NC1c1ccc(F)cc1Cl (configuration not stated)	> 10	
CCOC(=O)C1=C2CCCN2C(c2nccn2C)=NC1c1ccc(F)cc1Cl (configuration not stated)	2	
CCOC(=O)C1=C2CNCCN2C(c2nccs2)=NC1c1ccc(F)cc1Br (configuration not stated)	9.3	
COC(=O)C1=C2C[C@@H](NS(C)(=O)=O)CN2C(c2nccs2)=N[C@H]1c1ccc(F)cc1Cl	0.06	
CCOC(=O)C1=C2C[C@H](N(C)C)CN2C(c2nccs2)=N[C@H]1c1ccc(F)cc1Br	500	
CCOC(=O)C1=C2CCCN2C(c2nccs2)=NC1c1ccc(F)cc1Cl (configuration not stated)	0.3	
CCOC(=O)C1=C2CCCN2C(c2nccs2)=NC1c1ncc(F)cc1F (configuration not stated)	> 10	
CCOC(=O)C1=C2CCCN2C(c2nccs2)=NC1c1ccc(F)c(F)c1 (configuration not stated)	0.43	
CCOC(=O)C1=C2C[C@@H](NS(C)(=O)=O)CN2C(c2nccs2)=N[C@H]1c1ccc(F)cc1Cl	70	
CCOC(=O)C1=C2COCCN2C(c2nccs2)=NC1c1ccc(F)cc1Br (configuration not stated)	2.5	
CCOC(=O)C1=C2CCC(C)N2C(c2nccs2)=NC1c1ccc(F)cc1Cl (configuration not stated)	8000	
COC(=O)C1=C2C[C@H](NS(C)(=O)=O)CN2C(c2nccs2)=N[C@H]1c1ccc(F)cc1Cl	0.01	IC50 [2]: 800 nM; logD [3]: 2.8; solubility kinetic [4]: 22 µM (≈ 10.7 µg/mL); Kp [5]: 10; INH [6]: > 50 µM; INH [7]: 28 µM; INH [8]: 39 µM; IC50 [9]: > 50 µM; IC50 [10]: 11 µM; half-life [11]: 66 min; Vd [12]: 2 L/kg; clearance [13]: 21 mL/min/kg; AUC(0-t) [14]: 1.7 µM·h; Cmax [15]: 4.7 µM; AUC(0-t) [16]: 9.1 µM·h; bioavailability [17]: 54%; FC [18]: 2.05; FC [19]: 0.68; FC [20]: 2.57
COCOC(=O)C1=C2CCCN2C(c2nccs2)=NC1c1ccc(F)cc1Cl (configuration not stated)	2.1	
CCOC(=O)C1=C2CCCN2C(c2nccs2)=NC1c1ccc(F)cc1F (configuration not stated)	0.51	
CONC(=O)C1=C2CCCN2C(c2nccs2)=NC1c1ccc(F)cc1Cl (configuration not stated)	5	
CCOC(=O)C1=C2CCCN2C(c2cnn(C)c2)=NC1c1ccc(F)cc1Cl (configuration not stated)	> 10	
CCOC(=O)C1=C2CCCN2C(C2CC2)=NC1c1ccc(F)cc1Cl (configuration not stated)	> 10	
CCOC(=O)C1=C2CCCN2C(c2ncc(F)cn2)=NC1c1ccc(F)cc1Cl (configuration not stated)	> 10	
CCOC(=O)C1=C2C[C@H](O)CN2C(c2nccs2)=NC1c1ccc(F)cc1Cl (some centres not stated)	320	
O=C(OCC(F)F)C1=C2CCCN2C(c2nccs2)=NC1c1ccc(F)cc1Cl (configuration not stated)	2	
CN(C)CCOC(=O)C1=C2CCCN2C(c2nccs2)=NC1c1ccc(F)cc1Cl (configuration not stated)	> 10	
COC(=O)C1=C2C[C@H](NC(=O)OC(C)(C)C)CN2C(c2nccs2)=N[C@H]1c1ccc(F)cc1Cl	30	
